From ChEMBL document CHEMBL1141118, “Synthesis and SAR of 5-amino- and 5-(aminomethyl)benzofuran histamine H3 receptor antagonists with improved potency” (J Med Chem, 2005)

Assays:
[1] = Area under plasma concentration curve of the compound upon i.v. dose of 1 mg/kg in rats; type: ADME, organism-based; set-up: dose 1 mg/kg, route intravenous; details: rat, in vivo, iv
[2] = Area under plasma concentration curve of the compound upon p.o. dose of 1 mg/kg in rats; type: ADME, organism-based; set-up: dose 1 mg/kg, route oral; details: rat, in vivo, po
[3] = Oral bioavailability in rat (dose 1 mg/kg); type: ADME, organism-based; details: in vivo
[4] = Plasma clearance upon i.v. dose of 1 mg/kg in rats; type: ADME, organism-based; set-up: dose 1 mg/kg, route intravenous; details: rat, iv
[5] = Terminal half life upon p.o. dose of 1 mg/kg in rats; type: ADME, organism-based; set-up: dose 1 mg/kg, route oral; details: rat, in vivo, po
[6] = Terminal half life upon i.v. dose of 1 mg/kg in rats; type: ADME, organism-based; set-up: dose 1 mg/kg, route intravenous; details: rat, in vivo, iv
[7] = Maximum plasma concentration upon p.o. dose of 1 mg/kg in rats; type: ADME, organism-based; set-up: dose 1 mg/kg, route oral; details: rat, po
Histamine H3 receptor [8] = biological target: Histamine H3 receptor (Rattus norvegicus, UniProt Q9QYN8); test: In vitro binding affinity for rat histamine H3 receptor using [3H]N-alpha-methylhistamine
Sequence of Histamine H3 receptor (Rattus norvegicus, UniProt Q9QYN8) (Q9QYN8 whole entry): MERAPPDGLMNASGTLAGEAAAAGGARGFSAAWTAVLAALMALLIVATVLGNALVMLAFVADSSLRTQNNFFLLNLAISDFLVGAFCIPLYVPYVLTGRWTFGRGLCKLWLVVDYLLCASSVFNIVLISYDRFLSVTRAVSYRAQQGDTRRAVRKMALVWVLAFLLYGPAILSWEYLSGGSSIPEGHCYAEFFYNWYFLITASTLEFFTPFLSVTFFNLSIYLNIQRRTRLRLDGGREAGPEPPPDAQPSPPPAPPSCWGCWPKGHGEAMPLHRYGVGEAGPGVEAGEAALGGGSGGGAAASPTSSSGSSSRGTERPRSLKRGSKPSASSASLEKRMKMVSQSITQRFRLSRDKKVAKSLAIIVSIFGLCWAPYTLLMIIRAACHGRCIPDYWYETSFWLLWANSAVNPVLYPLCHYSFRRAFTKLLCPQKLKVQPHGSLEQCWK
How it was run: (§1)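 Radioligand binding used membranes from cells transfected with cloned human or rat H3 receptors.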

Histamine H3 receptor [9] = biological target: Histamine H3 receptor (Homo sapiens, UniProt Q9Y5N1); test: In vitro binding affinity for human histamine H3 receptor using [3H]N-alpha-methylhistamine; how it was run: as §1
Sequence of Histamine H3 receptor (Homo sapiens, UniProt Q9Y5N1) (Q9Y5N1 whole entry): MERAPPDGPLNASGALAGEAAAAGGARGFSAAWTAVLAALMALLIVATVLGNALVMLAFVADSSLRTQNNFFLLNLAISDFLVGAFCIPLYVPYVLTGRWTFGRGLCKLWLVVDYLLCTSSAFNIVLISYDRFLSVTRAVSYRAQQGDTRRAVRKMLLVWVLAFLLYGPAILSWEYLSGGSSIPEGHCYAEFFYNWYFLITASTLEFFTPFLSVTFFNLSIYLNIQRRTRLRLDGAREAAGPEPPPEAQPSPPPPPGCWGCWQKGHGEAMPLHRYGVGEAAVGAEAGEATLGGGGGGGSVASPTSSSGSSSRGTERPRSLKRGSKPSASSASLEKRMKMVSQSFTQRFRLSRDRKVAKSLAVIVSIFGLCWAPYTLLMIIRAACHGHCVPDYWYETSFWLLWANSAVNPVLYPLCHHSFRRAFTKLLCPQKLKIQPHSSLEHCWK

SMILES | Ki (Histamine H3 receptor [8]) [nM] | Ki (Histamine H3 receptor [9]) [nM] | further results
C[C@@H]1CCCN1CCc1cc2cc(-c3ccc(C#N)cc3)ccc2o1 |  |  | AUC [1]: 667 ng·h/mL; AUC [2]: 426 ng·h/mL; bioavailability [3]: 61.8%; clearance [4]: 25.7 mL/min/kg; half-life [5]: 6.7 h; half-life [6]: 5.7 h; Cmax [7]: 39.6 ng/mL
C[C@@H]1CCCN1CCc1cc2cc(Nc3ccc(C#N)cc3)ccc2o1 | 1.35 | 0.27 | 
C[C@@H]1CCCN1CCc1cc2cc(CNc3ccc(Cl)nn3)ccc2o1 | 1.58 | 0.31 | 
C[C@@H]1CCCN1CCc1cc2cc(Nc3ccccc3[N+](=O)[O-])ccc2o1 | 0.87 | 0.22 | 
C[C@@H]1CCCN1CCc1cc2cc(CNc3ccc([N+](=O)[O-])cn3)ccc2o1 | 1.19 | 0.3 | 
CCc1cnc(Nc2ccc3oc(CCN4CCC[C@H]4C)cc3c2)nc1 | 2.51 | 0.62 | AUC [1]: 355 ng·h/mL; AUC [2]: 103 ng·h/mL; bioavailability [3]: 29%; clearance [4]: 47 mL/min/kg; half-life [5]: 4.8 h; half-life [6]: 3.7 h; Cmax [7]: 16.2 ng/mL
C[C@@H]1CCCN1CCc1cc2cc(CNc3cccc(C#N)c3)ccc2o1 | 1.18 | 0.4 | 
C[C@@H]1CCCN1CCc1cc2cc(CNc3ncccc3C#N)ccc2o1 | 1.92 | 0.74 | 
C[C@@H]1CCCN1CCc1cc2cc(CNc3ccc(C#N)cn3)ccc2o1 | 1.42 | 0.34 | 
C[C@@H]1CCCN1CCc1cc2cc(CNc3ccccc3[N+](=O)[O-])ccc2o1 | 0.87 | 0.31 | 
C[C@@H]1CCCN1CCc1cc2cc(CNc3ncc([N+](=O)[O-])s3)ccc2o1 | 0.68 | 0.19 | 
C[C@@H]1CCCN1CCc1cc2cc(CNc3cc(C#N)nc(C#N)c3)ccc2o1 | 0.4 | 0.13 | 
C[C@@H]1CCCN1CCc1cc2cc(CNc3ncccn3)ccc2o1 | 3.27 | 0.84 | AUC [1]: 350 ng·h/mL; AUC [2]: 72.1 ng·h/mL; bioavailability [3]: 20.6%; clearance [4]: 47.7 mL/min/kg; half-life [5]: 1.7 h; half-life [6]: 1 h; Cmax [7]: 34.5 ng/mL
CCc1cnc(NCc2ccc3oc(CCN4CCC[C@H]4C)cc3c2)nc1 | 0.58 | 0.33 | AUC [1]: 210 ng·h/mL; AUC [2]: 18.9 ng·h/mL; bioavailability [3]: 9%; clearance [4]: 79.8 mL/min/kg; half-life [6]: 1.7 h; Cmax [7]: 7.1 ng/mL
C[C@@H]1CCCN1CCc1cc2cc(Nc3cncnc3)ccc2o1 | 0.27 | 0.08 | AUC [1]: 35.9 ng·h/mL; AUC [2]: 0 ng·h/mL; bioavailability [3]: 0%; clearance [4]: 475 mL/min/kg; half-life [6]: 0.3 h
C[C@@H]1CCCN1CCc1cc2cc(CNc3ncc(Br)cn3)ccc2o1 | 4.02 | 1.22 | 
C[C@@H]1CCCN1CCc1cc2cc(Nc3ncccc3[N+](=O)[O-])ccc2o1 | 0.35 | 0.14 | 
C[C@@H]1CCCN1CCc1cc2cc(Nc3ncccn3)ccc2o1 | 2.01 | 0.31 | 
Cc1ccc(C#N)c(Nc2ccc3oc(CCN4CCC[C@H]4C)cc3c2)n1 | 17.9 | 2.98 | 
C[C@@H]1CCCN1CCc1cc2cc(CNc3ccc([N+](=O)[O-])cc3)ccc2o1 | 2.12 | 0.74 | 
C[C@@H]1CCCN1CCc1cc2cc(Nc3cccc(C#N)c3)ccc2o1 | 1.47 | 0.29 | 
C[C@@H]1CCCN1CCc1cc2cc(CNc3cnccn3)ccc2o1 | 0.8 | 0.29 | 
C[C@@H]1CCCN1CCc1cc2cc(CNc3cncnc3)ccc2o1 | 2.51 | 0.69 | 
C[C@@H]1CCCN1CCc1cc2cc(CNc3ncccc3[N+](=O)[O-])ccc2o1 | 2.71 | 0.43 | 
C[C@@H]1CCCN1CCc1cc2cc(CNc3nccnc3C#N)ccc2o1 | 3.96 | 1.04 | 
C[C@@H]1CCCN1CCc1cc2cc(Nc3cnccn3)ccc2o1 | 0.38 | 0.11 | 
C[C@@H]1CCCN1CCc1cc2cc(Nc3ccc(C(F)(F)F)cn3)ccc2o1 | 2.76 | 0.54 | 
C[C@@H]1CCCN1CCc1cc2cc(CNc3ccc(C(=O)C(F)(F)F)cc3)ccc2o1 | 2.36 | 0.74 | 
C[C@@H]1CCCN1CCc1cc2cc(CNc3ncc([N+](=O)[O-])cc3[N+](=O)[O-])ccc2o1 | 2.88 | 0.71 | 
C[C@@H]1CCCN1CCc1cc2cc(Nc3ccc([N+](=O)[O-])cn3)ccc2o1 | 0.11 | 0.05 | 
